Test results as given in ChEMBL document CHEMBL2146385, “Synthesis and antiviral evaluation of bis(POM) prodrugs of (E)-[4'-phosphono-but-2'-en-1'-yl]purine nucleosides” (Eur J Med Chem, 2012).
pEC50, pIC50: −log10 of the molar value. Activity calls are given as the source filed them. No cut-off for these calls is given here.

Tests used:
[1] = tested on: Influenza A virus; experiment: Antiviral activity against Influenza A virus H1N1 infected in MDCK assessed as inhibition of virus-induced cytopathicity after 3 days; type: functional, organism-based
[2] = tested on: Human alphaherpesvirus 3; experiment: Antiviral activity against VZV OKA expressing thymidine kinase infected in HEL cells assessed as inhibition of virus-induced cytopathogenicity after 3 days; type: functional, cell-based; details: Human alphaherpesvirus 3, strain Oka vaccine, 72 h
[3] = tested on: Human respirovirus 3; experiment: Antiviral activity against Parainfluenza-3 virus infected in african green monkey Vero assessed as inhibition of virus-induced cytopathicity after 3 days; type: functional, organism-based
Method in brief: (§1)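 Confluent cell monolayers infected with 100 CCID50 of virus in the presence of test compound at 100, 20,... μM. Cytopathicity was scored once it was complete in untreated infected controls.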

[4] = tested on: Influenza B virus; experiment: Antiviral activity against Influenza B virus infected in MDCK assessed as inhibition of virus-induced cytopathicity after 3 days; type: functional, organism-based
[5] = tested on: Felid alphaherpesvirus 1; experiment: Antiviral activity against Feline herpesvirus infected in CRFK cells assessed as inhibition of virus-induced cytopathicity after 3 days; type: functional, organism-based; details: Felid alphaherpesvirus 1, CRFK, 72 h
[6] = Cytotoxicity against CRFK cells after 3 days; type: cell-based, Felis catus; details: cat
[7] = tested on: Vaccinia virus; experiment: Antiviral activity against Vaccinia virus infected in HEL assessed as inhibition of virus-induced cytopathicity after 3 days; type: functional, organism-based; details: Orthopoxvirus vaccinia, 72 h
[8] = tested on: Respiratory syncytial virus; experiment: Antiviral activity against Respiratory syncytial virus infected in human HeLa assessed as inhibition of virus-induced cytopathicity after 3 days; type: functional, organism-based; method in brief: as §1
[9] = Cytotoxicity against HEL after 3 days; type: cell-based; details: human, HEL cells
Method in brief: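 HEL cells were seeded at 5×10^3 cells/well and allowed to grow for 24 h, then given medium with varying compound concentrations. After 3 days at 37 °C, cells were counted with a Coulter counter.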

[10] = tested on: Vesicular stomatitis virus; experiment: Antiviral activity against Vesicular stomatitis virus infected in human HeLa assessed as inhibition of virus-induced cytopathicity after 3 days; type: functional, organism-based
[11] = tested on: Human alphaherpesvirus 3; experiment: Antiviral activity against thymidine kinase-deficient VZV 07/1 infected in human HEL cells assessed as reduction of virus-induced cytopathogenicity after 3 days; type: functional, organism-based; details: Human alphaherpesvirus 3, 07/1, HEL, 72 h
[12] = tested on: Vesicular stomatitis virus; experiment: Antiviral activity against Vesicular stomatitis virus infected in MDCK assessed as inhibition of virus-induced cytopathicity after 3 days; type: functional, organism-based
[13] = Cytotoxicity against HEL assessed as minimum compound concentration causes microscopically detectable alteration of cell morphology after 3 days; type: cell-based; details: human, HEL cells
[14] = tested on: Human alphaherpesvirus 2; experiment: Antiviral activity against HSV2 G infected in HEL assessed as inhibition of virus-induced cytopathicity after 3 days; type: functional, organism-based; details: Human alphaherpesvirus 2, strain G, 72 h; method in brief: as §1
[15] = tested on: Coxsackievirus B4; experiment: Antiviral activity against Coxsackievirus B4 infected in human HeLa assessed as inhibition of virus-induced cytopathicity after 3 days; type: functional, organism-based; method in brief: as §1
[16] = tested on: Human alphaherpesvirus 1; experiment: Antiviral activity against acyclovir-resistant thymidine kinase deficient HSV1 KOS infected in HEL assessed as inhibition of virus-induced cytopathicity after 3 days; type: functional, organism-based; details: Human alphaherpesvirus 1, KOS, 72 h
[17] = tested on: Punta Toro virus; experiment: Antiviral activity against Punta Toro virus infected in african green monkey Vero assessed as inhibition of virus-induced cytopathicity after 3 days; type: functional, organism-based; method in brief: as §1
[18] = tested on: Influenza A virus; experiment: Antiviral activity against Influenza A virus H3N2 infected in MDCK assessed as inhibition of virus-induced cytopathicity after 3 days; type: functional, organism-based
[19] = tested on: Sindbis virus; experiment: Antiviral activity against Sindbis virus infected in african green monkey Vero assessed as inhibition of virus-induced cytopathicity after 3 days; type: functional, organism-based; method in brief: as §1
[20] = tested on: Mammalian orthoreovirus 1; experiment: Antiviral activity against Reovirus-1 infected in african green monkey Vero assessed as inhibition of virus-induced cytopathicity after 3 days; type: functional, organism-based; method in brief: as §1
[21] = tested on: Human alphaherpesvirus 1; experiment: Antiviral activity against HSV1 KOS infected in HEL assessed as inhibition of virus-induced cytopathicity after 3 days; type: functional, organism-based; details: Human alphaherpesvirus 1, KOS, 72 h
[22] = tested on: L1210; experiment: Cytotoxicity against mouse L1210 cells; type: cell-based
[23] = tested on: Human immunodeficiency virus 1; experiment: Antiviral activity against HIV1 3B infected in human CEM cells assessed as inhibition of virus-induced giant cell formation after 4 days; type: functional, organism-based; details: Human immunodeficiency virus 1, 3B, CCRF-CEM, 96 h
Method in brief: (§2)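 Human CEM cells (~3×10^5 cells/cm3) were infected with 100 CCID50 of HIV-1(IIIB) or HIV-2(ROD) per ml and seeded into wells containing compound dilutions. After 4 days at 37 °C, giant cell formation was examined microscopically.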

[24] = Selectivity index, ratio of CC50 for human CEM cells to EC50 for HIV2 ROD; type: toxicity, cell-based, CCRF-CEM; details: read-out: Ratio CC50/EC50
[25] = tested on: Human immunodeficiency virus 2; experiment: Antiviral activity against HIV2 ROD infected in human CEM cells assessed as inhibition of virus-induced giant cell formation after 4 days; type: functional, organism-based; details: Human immunodeficiency virus 2, ISOLATE ROD, CCRF-CEM, 96 h; method in brief: as §2
[26] = tested on: CCRF-CEM; experiment: Cytotoxicity against human CEM cells; type: cell-based
[27] = tested on: HeLa; experiment: Cytotoxicity against human HeLa cells; type: cell-based

Row | Compound | Activity [1] | pEC50 [2] | Activity [3] | Activity [4] | pEC50 [5] | pEC50 [7] | Activity [8] | CC50 at 72 h [9] [µM] | Activity [10] | pEC50 [11] | Activity [12] | MCC at 72 h [13] [µM] | pEC50 [14] | Activity [15] | pEC50 [16] | Activity [17] | Activity [18] | Activity [19] | Activity [20] | pEC50 [21] | other results
1 | CC(C)(C)C(=O)OCOP(=O)(C/C=C/Cn1cnc2c(=O)[nH]c(N)nc21)OCOC(=O)C(C)(C)C | inactive | 5.98 | inactive | inactive | 4.96 | 4.00 | inactive | 4.1 | inactive | 6.10 | inactive | > 100 | 5.11 | inactive | 5.24 | inactive | inactive | inactive | inactive | 5.41 | CC50 at 72 h [6]: > 100 µM
2 | Nc1nc2c(ncn2COC(CO)CO)c(=O)[nH]1 [GANCICLOVIR] |  |  |  |  | 5.92 |  |  |  |  |  |  |  |  |  |  |  |  |  |  |  | CC50 at 72 h [6]: > 100 µM
3 | COc1nc(N)nc2c1ncn2C/C=C/CP(=O)(OCOC(=O)C(C)(C)C)OCOC(=O)C(C)(C)C | inactive | 7.00 | inactive | inactive |  | 4.80 | inactive | 1.6 | inactive | 6.30 | inactive | > 100 | 5.19 | inactive | 5.12 | inactive | inactive | inactive | inactive | 5.22 | pIC50 [22]: 4.43; pEC50 [23]: < 6.40; selectivity ratio [24]: 28.5; pEC50 [25]: 6.55; pIC50 [26]: 5.10; pIC50 [27]: 4.43
4 | CC(C)c1ccc(Nc2nc(N)nc3c2ncn3C/C=C/CP(=O)(OCOC(=O)C(C)(C)C)OCOC(=O)C(C)(C)C)cc1 | inactive | < 4.70 | inactive | inactive |  | < 4.00 | inactive | 46 | inactive | < 4.00 | inactive | > 100 | < 4.00 | inactive | < 4.00 | inactive | inactive | inactive | inactive | < 4.00 | 
5 | CCCCNc1nc(N)nc2c1ncn2C/C=C/CP(=O)(OCOC(=O)C(C)(C)C)OCOC(=O)C(C)(C)C | inactive | 4.49 | inactive | inactive |  | < 4.00 | inactive | 60 | inactive | 4.36 | inactive | > 100 | < 4.00 | inactive | < 4.00 | inactive | inactive | inactive | inactive | < 4.00 | 
6 | CC(C)(C)C(=O)OCOP(=O)(C/C=C/Cn1cnc2c(N)nc(N)nc21)OCOC(=O)C(C)(C)C | inactive | 5.17 | inactive | inactive |  | < 4.70 | inactive | 36 | inactive | 4.92 | inactive | > 100 | 4.70 | inactive | 4.70 | inactive | inactive | inactive | inactive | 4.70 | pIC50 [22]: 3.89; pEC50 [23]: 5.18; selectivity ratio [24]: 7.3; pEC50 [25]: 5.20; pIC50 [26]: 4.34; pIC50 [27]: 3.89
